Reference: ChEMBL document CHEMBL4392821
The source made the active and inactive calls. Square brackets hold non-standard residues; d marks the D form. Peptide text beside a SMILES is read from it. * marks the point of attachment. ξ: configuration not given here. X1 = CCCCCCCCCCCCCCCC(=O)OCC(C*)OC(=O)CCCCCCCCCCCCCCC; Palmitoyl = CCCCCCCCCCCCCCCC(=O)*; ξC = NC(CS)C(=O)O

What was measured:
[1] = biological target: T1, Toll-like receptor 1/2 (Homo sapiens) (UniProt O60603+Q15399); assay: Antagonist activity at TLR2/TLR1 in human THP1 cells assessed as reduction in diprovoci-induced TNF production at 5 uM pre-incubated for 1 hr before diprovocim stimulation for 4 hrs by ELISA method; format: cell-based
[2] = biological target: T1, Toll-like receptor 1/2 (Homo sapiens); assay: Antagonist activity at TLR2/TLR1 in human THP1 cells assessed as reduction in diprovoci-induced TNF production at 50 uM pre-incubated for 1 hr before diprovocim stimulation for 4 hrs by ELISA method; format: cell-based
Homo sapiens [3] = species on record: Homo sapiens; assay: Agonist activity at human TLR2/TLR1 Y320A mutant expressed in HEK293T cells coexpressing NF-kappaB-driven luciferase reporter at 100 nM after 6 hrs by luciferase reporter gene assay; format: cell-based
How it was run: (§1)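 HEK293T cells stably carrying an NF-κB-driven luciferase reporter, in DMEM, were plated 18 h before transfection. They were co-transfected by lipofection with WT or point-mutant human TLR(2–1) and TLR(1–2) ectodomain/TIR-swap chimeras, and expression was checked by immunoblot. After 24 h, cells were stimulated for 6 h with 100 nM agonist or 20 or 50 ng/mL Pam3CSK4, then lysed for a luciferase read-out.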

Homo sapiens [4] = species on record: Homo sapiens; assay: Agonist activity at human TLR1/TLR2 Y323A mutant expressed in HEK293T cells coexpressing NF-kappaB-driven luciferase reporter at 100 nM after 6 hrs by luciferase reporter gene assay; format: cell-based; how it was run: as §1
Homo sapiens [5] = species on record: Homo sapiens; assay: Agonist activity at human TLR2/TLR1 W258A mutant expressed in HEK293T cells coexpressing NF-kappaB-driven luciferase reporter at 100 nM after 6 hrs by luciferase reporter gene assay; format: cell-based; how it was run: as §1
Homo sapiens [6] = species on record: Homo sapiens; assay: Agonist activity at human TLR1/TLR2 F349A mutant expressed in HEK293T cells coexpressing NF-kappaB-driven luciferase reporter at 100 nM after 6 hrs by luciferase reporter gene assay; format: cell-based; how it was run: as §1
Homo sapiens [7] = species on record: Homo sapiens; assay: Agonist activity at human TLR2/TLR1 V339A mutant expressed in HEK293T cells coexpressing NF-kappaB-driven luciferase reporter at 100 nM after 6 hrs by luciferase reporter gene assay; format: cell-based; how it was run: as §1
Homo sapiens [8] = species on record: Homo sapiens; assay: Agonist activity at human TLR2/TLR1 F312A mutant expressed in HEK293T cells coexpressing NF-kappaB-driven luciferase reporter at 100 nM after 6 hrs by luciferase reporter gene assay; format: cell-based; how it was run: as §1
Homo sapiens [9] = species on record: Homo sapiens; assay: Agonist activity at human TLR1/TLR2 L350A mutant expressed in HEK293T cells coexpressing NF-kappaB-driven luciferase reporter at 100 nM after 6 hrs by luciferase reporter gene assay; format: cell-based; how it was run: as §1
Homo sapiens [10] = species on record: Homo sapiens; assay: Agonist activity at human TLR1/TLR2 L328A mutant expressed in HEK293T cells coexpressing NF-kappaB-driven luciferase reporter at 100 nM after 6 hrs by luciferase reporter gene assay; format: cell-based; how it was run: as §1
Homo sapiens [11] = species on record: Homo sapiens; assay: Agonist activity at human TLR2/TLR1 I319A mutant expressed in HEK293T cells coexpressing NF-kappaB-driven luciferase reporter at 100 nM after 6 hrs by luciferase reporter gene assay; format: cell-based; how it was run: as §1
Homo sapiens [12] = species on record: Homo sapiens; assay: Agonist activity at human TLR1/TLR2 D327A mutant expressed in HEK293T cells coexpressing NF-kappaB-driven luciferase reporter at 100 nM after 6 hrs by luciferase reporter gene assay; format: cell-based; how it was run: as §1
Homo sapiens [13] = species on record: Homo sapiens; assay: Agonist activity at human TLR2/TLR1 H340A mutant expressed in HEK293T cells coexpressing NF-kappaB-driven luciferase reporter at 100 nM after 6 hrs by luciferase reporter gene assay; format: cell-based; how it was run: as §1
Homo sapiens [14] = species on record: Homo sapiens; assay: Agonist activity at human TLR1/TLR2 Y332A mutant expressed in HEK293T cells coexpressing NF-kappaB-driven luciferase reporter at 100 nM after 6 hrs by luciferase reporter gene assay; format: cell-based; how it was run: as §1
Homo sapiens [15] = species on record: Homo sapiens; assay: Agonist activity at human TLR1/TLR2 Y376 mutant expressed in HEK293T cells coexpressing NF-kappaB-driven luciferase reporter at 100 nM after 6 hrs by luciferase reporter gene assay; format: cell-based; how it was run: as §1
Homo sapiens [16] = species on record: Homo sapiens; assay: Agonist activity at human TLR1/TLR2 Y325A mutant expressed in HEK293T cells coexpressing NF-kappaB-driven luciferase reporter at 100 nM after 6 hrs by luciferase reporter gene assay; format: cell-based; how it was run: as §1
Homo sapiens [17] = species on record: Homo sapiens; assay: Agonist activity at human TLR1/TLR2 V348A mutant expressed in HEK293T cells coexpressing NF-kappaB-driven luciferase reporter at 100 nM after 6 hrs by luciferase reporter gene assay; format: cell-based; how it was run: as §1
Homo sapiens [18] = species on record: Homo sapiens; assay: Agonist activity at human TLR2/TLR1 F314A mutant expressed in HEK293T cells coexpressing NF-kappaB-driven luciferase reporter at 100 nM after 6 hrs by luciferase reporter gene assay; format: cell-based; how it was run: as §1
[19] = biological target: T2, Toll-like receptor 1 (Homo sapiens) (UniProt Q15399); assay: Induction of human TLR1 homodimerization expressed in insect Hi5 cells by size exclusion chromatography
T2 sequence (whole entry): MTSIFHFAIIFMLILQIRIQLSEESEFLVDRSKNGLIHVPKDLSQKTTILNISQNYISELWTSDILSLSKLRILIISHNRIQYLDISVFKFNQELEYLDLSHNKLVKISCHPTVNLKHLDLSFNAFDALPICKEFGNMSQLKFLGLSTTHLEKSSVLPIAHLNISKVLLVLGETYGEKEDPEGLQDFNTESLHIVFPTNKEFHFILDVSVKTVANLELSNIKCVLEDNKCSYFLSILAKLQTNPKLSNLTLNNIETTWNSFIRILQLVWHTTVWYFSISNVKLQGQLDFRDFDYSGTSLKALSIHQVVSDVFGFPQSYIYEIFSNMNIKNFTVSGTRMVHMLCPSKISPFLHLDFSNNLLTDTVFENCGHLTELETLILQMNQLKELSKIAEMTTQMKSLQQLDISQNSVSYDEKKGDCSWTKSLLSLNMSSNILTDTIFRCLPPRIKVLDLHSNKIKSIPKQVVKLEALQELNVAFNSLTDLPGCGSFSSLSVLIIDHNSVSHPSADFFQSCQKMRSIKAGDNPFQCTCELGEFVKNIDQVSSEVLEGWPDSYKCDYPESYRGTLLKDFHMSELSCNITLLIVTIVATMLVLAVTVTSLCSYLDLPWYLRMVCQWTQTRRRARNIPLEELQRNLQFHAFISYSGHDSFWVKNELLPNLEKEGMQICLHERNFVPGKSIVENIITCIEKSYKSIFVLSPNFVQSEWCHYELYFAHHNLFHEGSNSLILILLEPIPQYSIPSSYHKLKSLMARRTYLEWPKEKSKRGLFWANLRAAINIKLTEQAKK
How it was run: (§2)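 Human TLR1 and TLR2 ectodomains were made in Hi5 insect cells, partially deglycosylated, and had the protein A tag cleaved by thrombin before purification. Protein at 1 μM (each alone, or both together) was incubated with 30 μM ligand in 25 mM HEPES pH 8.0, 150 mM NaCl, 10% DMSO for 4 h at room temperature. Dimer formation was then analysed by analytical gel filtration on Superdex 200.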

Homo sapiens [20] = species on record: Homo sapiens; assay: Agonist activity at human TLR1/TLR2 Y376 mutant expressed in HEK293T cells coexpressing NF-kappaB-driven luciferase reporter at 20 ng/ml after 6 hrs by luciferase reporter gene assay; format: cell-based; how it was run: as §1
Homo sapiens [21] = species on record: Homo sapiens; assay: Agonist activity at human TLR2/TLR1 V339A mutant expressed in HEK293T cells coexpressing NF-kappaB-driven luciferase reporter at 50 ng/ml after 6 hrs by luciferase reporter gene assay; format: cell-based; how it was run: as §1
Homo sapiens [22] = species on record: Homo sapiens; assay: Agonist activity at human TLR2/TLR1 F312A mutant expressed in HEK293T cells coexpressing NF-kappaB-driven luciferase reporter at 50 ng/ml after 6 hrs by luciferase reporter gene assay; format: cell-based; how it was run: as §1
Homo sapiens [23] = species on record: Homo sapiens; assay: Agonist activity at human TLR2/TLR1 W258A mutant expressed in HEK293T cells coexpressing NF-kappaB-driven luciferase reporter at 50 ng/ml after 6 hrs by luciferase reporter gene assay; format: cell-based; how it was run: as §1
Homo sapiens [24] = species on record: Homo sapiens; assay: Agonist activity at human TLR1/TLR2 L328A mutant expressed in HEK293T cells coexpressing NF-kappaB-driven luciferase reporter at 20 ng/ml after 6 hrs by luciferase reporter gene assay; format: cell-based; how it was run: as §1
Homo sapiens [25] = species on record: Homo sapiens; assay: Agonist activity at human TLR1/TLR2 Y332A mutant expressed in HEK293T cells coexpressing NF-kappaB-driven luciferase reporter at 20 ng/ml after 6 hrs by luciferase reporter gene assay; format: cell-based; how it was run: as §1
Homo sapiens [26] = species on record: Homo sapiens; assay: Agonist activity at human TLR1/TLR2 Y323A mutant expressed in HEK293T cells coexpressing NF-kappaB-driven luciferase reporter at 20 ng/ml after 6 hrs by luciferase reporter gene assay; format: cell-based; how it was run: as §1
[27] = biological target: Toll-like receptor 2 (Homo sapiens) (UniProt O60603); assay: Induction of human TLR2 homodimerization expressed in insect Hi5 cells by size exclusion chromatography; how it was run: as §2
Toll-like receptor 2 (Homo sapiens), sequence (O60603 whole entry): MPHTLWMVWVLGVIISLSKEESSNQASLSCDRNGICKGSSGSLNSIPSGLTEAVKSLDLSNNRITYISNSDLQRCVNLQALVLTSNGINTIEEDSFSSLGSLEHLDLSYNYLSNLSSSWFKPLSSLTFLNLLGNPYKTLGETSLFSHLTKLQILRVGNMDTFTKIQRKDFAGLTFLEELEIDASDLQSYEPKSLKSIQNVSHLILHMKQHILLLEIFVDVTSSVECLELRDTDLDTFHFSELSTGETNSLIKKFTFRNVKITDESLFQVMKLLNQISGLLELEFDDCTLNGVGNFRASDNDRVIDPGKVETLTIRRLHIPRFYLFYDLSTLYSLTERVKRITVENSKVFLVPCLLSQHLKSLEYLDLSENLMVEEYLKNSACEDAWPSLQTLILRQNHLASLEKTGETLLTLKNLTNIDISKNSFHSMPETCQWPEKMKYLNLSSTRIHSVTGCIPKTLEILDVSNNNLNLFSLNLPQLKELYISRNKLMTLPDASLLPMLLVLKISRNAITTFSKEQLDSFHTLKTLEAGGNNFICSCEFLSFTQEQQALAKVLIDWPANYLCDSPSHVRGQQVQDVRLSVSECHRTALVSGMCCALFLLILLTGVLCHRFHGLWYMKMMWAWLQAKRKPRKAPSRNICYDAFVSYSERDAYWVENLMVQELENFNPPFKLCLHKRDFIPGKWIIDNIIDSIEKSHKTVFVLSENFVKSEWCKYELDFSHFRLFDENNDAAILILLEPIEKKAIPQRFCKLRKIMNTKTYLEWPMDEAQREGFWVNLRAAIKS

Homo sapiens [28] = species on record: Homo sapiens; assay: Agonist activity at human TLR2/TLR1 I319A mutant expressed in HEK293T cells coexpressing NF-kappaB-driven luciferase reporter at 50 ng/ml after 6 hrs by luciferase reporter gene assay; format: cell-based; how it was run: as §1
Homo sapiens [29] = species on record: Homo sapiens; assay: Agonist activity at human TLR2/TLR1 F314A mutant expressed in HEK293T cells coexpressing NF-kappaB-driven luciferase reporter at 50 ng/ml after 6 hrs by luciferase reporter gene assay; format: cell-based; how it was run: as §1
Homo sapiens [30] = species on record: Homo sapiens; assay: Agonist activity at human TLR1/TLR2 L350A mutant expressed in HEK293T cells coexpressing NF-kappaB-driven luciferase reporter at 20 ng/ml after 6 hrs by luciferase reporter gene assay; format: cell-based; how it was run: as §1
[31] = biological target: T1, Toll-like receptor 1/2 (Homo sapiens); assay: Induction of human TLR2/TLR1 heterodimerization expressed in insect Hi5 cells by size exclusion chromatography; how it was run: as §2
Homo sapiens [32] = species on record: Homo sapiens; assay: Agonist activity at human TLR2/TLR1 H340A mutant expressed in HEK293T cells coexpressing NF-kappaB-driven luciferase reporter at 50 ng/ml after 6 hrs by luciferase reporter gene assay; format: cell-based; how it was run: as §1
Homo sapiens [33] = species on record: Homo sapiens; assay: Agonist activity at human TLR1/TLR2 Y325A mutant expressed in HEK293T cells coexpressing NF-kappaB-driven luciferase reporter at 20 ng/ml after 6 hrs by luciferase reporter gene assay; format: cell-based; how it was run: as §1
Homo sapiens [34] = species on record: Homo sapiens; assay: Agonist activity at human TLR1/TLR2 F349A mutant expressed in HEK293T cells coexpressing NF-kappaB-driven luciferase reporter at 20 ng/ml after 6 hrs by luciferase reporter gene assay; format: cell-based; how it was run: as §1
Homo sapiens [35] = species on record: Homo sapiens; assay: Agonist activity at human TLR1/TLR2 V348A mutant expressed in HEK293T cells coexpressing NF-kappaB-driven luciferase reporter at 20 ng/ml after 6 hrs by luciferase reporter gene assay; format: cell-based; how it was run: as §1
Homo sapiens [36] = species on record: Homo sapiens; assay: Agonist activity at human TLR1/TLR2 D327A mutant expressed in HEK293T cells coexpressing NF-kappaB-driven luciferase reporter at 20 ng/ml after 6 hrs by luciferase reporter gene assay; format: cell-based; how it was run: as §1
Homo sapiens [37] = species on record: Homo sapiens; assay: Agonist activity at human TLR2/TLR1 Y320A mutant expressed in HEK293T cells coexpressing NF-kappaB-driven luciferase reporter at 50 ng/ml after 6 hrs by luciferase reporter gene assay; format: cell-based; how it was run: as §1

O=C(N[C@H]1C[C@@H]1c1ccccc1)[C@@H]1CN(C(=O)c2ccccc2)C[C@H]1C(=O)N[C@H]1C[C@@H]1c1ccccc1
active: inhibition [1] | inhibition [2]

O=C(N[C@H]1C[C@@H]1c1ccccc1)[C@@H]1CN(C(=O)c2ccc(C(=O)N3C[C@@H](C(=O)N[C@H]4C[C@@H]4c4ccccc4)[C@H](C(=O)N[C@H]4C[C@@H]4c4ccccc4)C3)cc2)C[C@H]1C(=O)N[C@H]1C[C@@H]1c1ccccc1
active: Activity (Homo sapiens [8]) | Activity (Homo sapiens [9]) | Activity (Homo sapiens [10]) | Activity (Homo sapiens [12]) | Activity (Homo sapiens [14]) | Activity (Homo sapiens [15]) | Activity (Homo sapiens [18])
inactive: Activity (Homo sapiens [3]) | Activity (Homo sapiens [4]) | Activity (Homo sapiens [5]) | Activity (Homo sapiens [6]) | Activity (Homo sapiens [7]) | Activity (Homo sapiens [11]) | Activity (Homo sapiens [13]) | Activity (Homo sapiens [16]) | Activity (Homo sapiens [17]) | Activity [19]

CCCCCCCCCCCCCCCC(=O)NC(CSCC(COC(=O)CCCCCCCCCCCCCCC)OC(=O)CCCCCCCCCCCCCCC)C(=O)N[C@@H](CO)C(=O)N[C@@H](CCCCN)C(=O)N[C@@H](CCCCN)C(=O)N[C@@H](CCCCN)C(=O)N[C@@H](CCCCN)C(=O)O (stereo partly drawn) (Palmitoyl-[ξC](X1)SKKKK-OH)
active: Activity [31]
inactive: Activity (Homo sapiens [20]) | Activity (Homo sapiens [21]) | Activity (Homo sapiens [22]) | Activity (Homo sapiens [23]) | Activity (Homo sapiens [24]) | Activity (Homo sapiens [25]) | Activity (Homo sapiens [26]) | Activity [27] | Activity (Homo sapiens [28]) | Activity (Homo sapiens [29]) | Activity (Homo sapiens [30]) | Activity (Homo sapiens [32]) | Activity (Homo sapiens [33]) | Activity (Homo sapiens [34]) | Activity (Homo sapiens [35]) | Activity (Homo sapiens [36]) | Activity (Homo sapiens [37]) | Activity [19]
